Measured values as given in ChEMBL document CHEMBL1138064, “Discovery of N-[(3R)-1-azabicyclo[2.2.2]oct-3-yl]furo[2,3-c]pyridine-5-carboxamide, an agonist of the alpha7 nicotinic acetylcholine receptor, for the potential treatment of cognitive deficits in schizophrenia: synthesis and structure--activity relationship” (J Med Chem, 2006).
pIC50, pKi: −log10 of the molar value. Active and inactive are the calls of the source. The calls are words filed in the database; no cut-off is given here.

Assays:
[1] = target: Neuronal acetylcholine receptor; alpha3/beta4 (Homo sapiens, UniProt P30926+P32297); assay: Inhibition of alpha-3-beta-4 nAChR expressed in SHSY5Y cells by FLIPR assay; assay type: functional, cell-based, SH-SY5Y
Outline: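 FLIPR cell-based functional assay in SH-SY5Y cells, which carry α3β4-containing ganglion-type nAChRs; tested for agonist and antagonist activity; IC50 in µM.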

[2] = target: Translocator protein (Homo sapiens) (UniProt P30536); assay: Inhibition of peripheral BZD receptor at 1 uM
[3] = target: Acetylcholinesterase (Homo sapiens) (UniProt P22303); assay: Inhibition of acetylcholinesterase at 1 uM
[4] = target: Muscarinic acetylcholine receptor M3 (Homo sapiens) (UniProt P20309); assay: Inhibition of M3 receptor at 1 uM
[5] = target: cGMP-dependent 3',5'-cyclic phosphodiesterase (Homo sapiens) (UniProt O00408); assay: Inhibition of PDE2 at 1 uM
[6] = target: L-type calcium channel, verapamil site (Homo sapiens, UniProt O60840+Q01668+Q13698+Q13936); assay: Inhibition of verapamil site of Calcium channel L type at 1 uM; assay type: protein assay
[7] = target: Muscarinic acetylcholine receptor M4 (Homo sapiens) (UniProt P08173); assay: Inhibition of M4 receptor at 1 uM
[8] = target: Vasoactive intestinal polypeptide receptor 2 (Homo sapiens) (UniProt P41587); assay: Inhibition of PACAP receptor at 1 uM
[9] = target: D(3) dopamine receptor (Homo sapiens) (UniProt P35462); assay: Inhibition of D3 receptor at 1 uM
Rattus norvegicus [10] = assay: Reversal of amphetamine-induced gating deficit in Sprague-Dawley at 0.3 mg/kg, iv; assay type: functional, organism-based; parameters: dose 0.3 mg/kg
Outline: (§1)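 Anesthetised rats; d-amphetamine 1 mg/kg iv given to disrupt auditory gating recorded in the hippocampal CA3 region (conditioning vs test responses, analogous to human P50). Agonist given iv afterwards; read-out is % gating versus amphetamine-alone. The 10 mg/kg dose was run as a separate experiment. Brain drug levels were measured after the iv doses.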

[11] = target: Sodium/potassium-transporting ATPase (Homo sapiens) (UniProt P05023+P14415+P05026+P50993+P54709+P13637+Q13733+P54710); assay: Inhibition of Sodium/potassium-transporting ATPase at 1 uM; assay type: protein-complex assay
[12] = target: Endothelin receptor type B (Homo sapiens) (UniProt P24530); assay: Inhibition of human ETB receptor at 1 uM
[13] = target: Adrenergic receptor alpha-2 (Homo sapiens) (UniProt P08913+P18825+P18089); assay: Inhibition of adrenergic alpha2 receptor at 1 uM; assay type: protein assay
[14] = target: Adrenergic receptor alpha-1 (Homo sapiens) (UniProt P35348+P25100+P35368); assay: Inhibition of adrenergic alpha1 receptor at 1 uM; assay type: protein assay
[15] = target: Glutamate [NMDA] receptor (Homo sapiens) (UniProt Q05586+Q12879+Q13224+O15399+O60391+Q14957+Q8TCU5); assay: Inhibition of NMDA receptor at 1 uM; assay type: protein-complex assay
[16] = target: 5-hydroxytryptamine receptor 6 (Homo sapiens) (UniProt P50406); assay: Inhibition of 5HT6 receptor at 1 uM
[17] = target: Serotonin 3 (5-HT3) receptor; assay: Binding affinity to 5HT3 receptor; assay type: protein-complex assay, Homo sapiens
[18] = target: Neuronal acetylcholine receptor subunit alpha-7 (Rattus norvegicus) (UniProt Q05941); assay: Activity at alpha-7 nAChR in Sprague-Dawley rat hippocampal neurons assessed as induction of MLA-inhibited desensitizing inward current at 30 uM relative to (-)-nicotine; assay type: functional, tissue-based; parameters: scale not given: the % may be the effect or the level left; conditions: Hippocampus
Outline: (§2)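 Rat hippocampal neurons were recorded by whole-cell patch clamp with rapid agonist application. Desensitizing inward currents were measured, and α7 mediation was tested with MLA (10 nM), n = 3.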

[19] = target: Muscarinic acetylcholine receptor M2 (Homo sapiens) (UniProt P08172); assay: Inhibition of M2 receptor at 1 uM
[20] = target: Substance-P receptor (Homo sapiens) (UniProt P25103); assay: Inhibition of NK1 receptor at 1 uM
[21] = target: Cannabinoid receptor 2 (Homo sapiens) (UniProt P34972); assay: Inhibition of CB2 receptor at 1 uM
[22] = target: Type-2 angiotensin II receptor (Homo sapiens) (UniProt P50052); assay: Inhibition of AT2 receptor at 1 uM
[23] = target: Sigma non-opioid intracellular receptor 1 (Homo sapiens) (UniProt Q99720); assay: Inhibition of sigma receptor at 1 uM
[24] = target: Histamine H1 receptor (Homo sapiens) (UniProt P35367); assay: Inhibition of central histamine H1 receptor at 1 uM
[25] = target: Sodium-dependent serotonin transporter (Homo sapiens) (UniProt P31645); assay: Inhibition of human 5-HT transporter at 1 uM
[26] = target: Protein kinase C (PKC) (Homo sapiens) (UniProt O94806+P41743+P17252+P05129+Q05655+P05771+Q05513+Q02156+P24723+Q15139+Q04759); assay: Inhibition of PKC at 1 uM; assay type: protein assay
[27] = Oral bioavailability in rat constant infusion model; assay type: ADME, organism-based; conditions: in vivo
Outline: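 Rat clearance and oral bioavailability derived from a constant infusion model.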

[28] = target: Histamine H2 receptor (Homo sapiens) (UniProt P25021); assay: Inhibition of histamine H2 receptor at 1 uM
[29] = target: Phospholipase A2 (Homo sapiens) (UniProt P04054); assay: Inhibition of phospholipase A2 at 1 uM
Homo sapiens [30] = species: Homo sapiens; assay: Inhibition of chloride channel at 1 uM
Rattus norvegicus [31] = assay: Ability to recognize novel object in Sprague-Dawley rat at 1 mg/kg, sc after 24 hrs; assay type: functional, organism-based; parameters: dose 1 mg/kg
Outline: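 Rats dosed subcutaneously 30 min before each of three experimental sessions. Discrimination between the novel and the familiar object was scored after a 24 h delay.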

[32] = target: Sodium-dependent dopamine transporter (Homo sapiens) (UniProt Q01959); assay: Inhibition of dopamine uptake at human DA transporter at 1 uM
[33] = Metabolic stability in Sprague-Dawley rat liver microsomes after 1 hr; assay type: ADME, Microsome; conditions: read-out: Stability
Outline: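 Rat liver microsomes incubated with compound, in vitro metabolism; read-out is percent of parent remaining at 1 h.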

[34] = target: Cannabinoid receptor 1 (Homo sapiens) (UniProt P21554); assay: Inhibition of CB1 receptor at 1 uM
Homo sapiens [35] = species: Homo sapiens; assay: Inhibition of PCP receptor at 1 uM
[36] = target: 5-hydroxytryptamine receptor 2C (Homo sapiens) (UniProt P28335); assay: Inhibition of 5HT2C receptor at 1 uM
[37] = target: Neuronal acetylcholine receptor subunit alpha-7 (Rattus norvegicus) (UniProt Q05941); assay: Activity at alpha7 nAChR in Sprague-Dawley rat hippocampal neurons assessed as induction of MLA-inhibited desensitizing inward current at 0.3 uM relative to (-)-nicotine; assay type: functional, tissue-based; parameters: scale not given: the % may be the effect or the level left; conditions: Hippocampus; outline: as §2
Homo sapiens [38] = species: Homo sapiens; assay: Inhibition of site 2 of sodium channel at 1 uM
Rattus norvegicus [39] = assay: Reversal of amphetamine-induced gating deficit in Sprague-Dawley at 10 mg/kg, iv; assay type: functional; outline: as §1
[40] = target: Angiotensin-converting enzyme (Homo sapiens) (UniProt P12821); assay: Inhibition of ACE at 1 uM
[41] = target: Vasopressin V1a receptor (Homo sapiens) (UniProt P37288); assay: Inhibition of V1A receptor at 1 uM
Vasopressin V1a receptor (Homo sapiens), sequence (P37288 whole entry, looked up): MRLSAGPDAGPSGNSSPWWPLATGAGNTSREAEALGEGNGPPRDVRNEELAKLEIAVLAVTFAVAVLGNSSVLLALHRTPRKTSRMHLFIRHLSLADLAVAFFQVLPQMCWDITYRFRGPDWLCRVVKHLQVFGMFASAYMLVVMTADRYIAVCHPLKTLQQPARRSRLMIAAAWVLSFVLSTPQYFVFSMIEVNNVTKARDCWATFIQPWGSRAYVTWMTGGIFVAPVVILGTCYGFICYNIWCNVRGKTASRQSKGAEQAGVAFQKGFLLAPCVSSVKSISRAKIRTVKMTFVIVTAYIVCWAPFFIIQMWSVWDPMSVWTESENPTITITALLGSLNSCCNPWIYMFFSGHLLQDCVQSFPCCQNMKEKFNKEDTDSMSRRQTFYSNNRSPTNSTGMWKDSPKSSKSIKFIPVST

Neuronal acetylcholine receptor subunit alpha-7 (Rattus norvegicus), sequence (Q05941 whole entry): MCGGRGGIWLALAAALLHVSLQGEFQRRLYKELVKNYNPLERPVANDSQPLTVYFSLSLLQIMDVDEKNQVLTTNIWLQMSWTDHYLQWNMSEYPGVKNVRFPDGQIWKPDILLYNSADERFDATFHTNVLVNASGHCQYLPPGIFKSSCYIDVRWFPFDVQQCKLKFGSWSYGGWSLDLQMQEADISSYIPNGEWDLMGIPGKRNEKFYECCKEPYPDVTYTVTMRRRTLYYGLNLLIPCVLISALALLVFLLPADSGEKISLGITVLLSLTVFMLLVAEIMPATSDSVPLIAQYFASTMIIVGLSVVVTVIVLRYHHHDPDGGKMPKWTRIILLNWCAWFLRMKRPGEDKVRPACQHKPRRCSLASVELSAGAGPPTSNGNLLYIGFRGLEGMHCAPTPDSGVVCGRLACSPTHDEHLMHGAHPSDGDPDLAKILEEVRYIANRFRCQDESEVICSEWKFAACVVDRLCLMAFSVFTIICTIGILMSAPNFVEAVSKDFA
Muscarinic acetylcholine receptor M4 (Homo sapiens), sequence (P08173 whole entry): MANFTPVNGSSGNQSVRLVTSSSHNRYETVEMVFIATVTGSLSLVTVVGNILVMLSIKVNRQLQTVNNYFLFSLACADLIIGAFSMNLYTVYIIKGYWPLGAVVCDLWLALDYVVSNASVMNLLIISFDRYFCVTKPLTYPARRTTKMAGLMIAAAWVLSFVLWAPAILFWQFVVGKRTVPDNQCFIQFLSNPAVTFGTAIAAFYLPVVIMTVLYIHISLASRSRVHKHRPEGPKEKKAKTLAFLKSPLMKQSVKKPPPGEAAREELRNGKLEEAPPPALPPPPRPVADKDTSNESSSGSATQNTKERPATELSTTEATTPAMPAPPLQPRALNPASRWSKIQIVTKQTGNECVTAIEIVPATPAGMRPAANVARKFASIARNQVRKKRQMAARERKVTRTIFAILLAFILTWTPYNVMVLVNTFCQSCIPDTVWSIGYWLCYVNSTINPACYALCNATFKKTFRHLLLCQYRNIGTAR
Vasoactive intestinal polypeptide receptor 2 (Homo sapiens), sequence (P41587 whole entry): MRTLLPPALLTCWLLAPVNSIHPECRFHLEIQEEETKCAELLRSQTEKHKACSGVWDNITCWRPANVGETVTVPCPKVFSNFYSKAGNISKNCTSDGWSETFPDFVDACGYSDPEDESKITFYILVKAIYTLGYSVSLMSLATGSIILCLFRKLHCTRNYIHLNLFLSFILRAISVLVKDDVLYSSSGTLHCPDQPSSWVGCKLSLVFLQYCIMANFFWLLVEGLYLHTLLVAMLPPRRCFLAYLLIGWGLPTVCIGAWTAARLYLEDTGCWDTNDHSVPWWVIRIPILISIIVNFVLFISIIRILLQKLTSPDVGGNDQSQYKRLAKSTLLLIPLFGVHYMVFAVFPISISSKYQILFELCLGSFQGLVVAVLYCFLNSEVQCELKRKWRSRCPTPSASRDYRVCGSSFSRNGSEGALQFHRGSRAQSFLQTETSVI
Sodium-dependent dopamine transporter (Homo sapiens), sequence (Q01959 whole entry): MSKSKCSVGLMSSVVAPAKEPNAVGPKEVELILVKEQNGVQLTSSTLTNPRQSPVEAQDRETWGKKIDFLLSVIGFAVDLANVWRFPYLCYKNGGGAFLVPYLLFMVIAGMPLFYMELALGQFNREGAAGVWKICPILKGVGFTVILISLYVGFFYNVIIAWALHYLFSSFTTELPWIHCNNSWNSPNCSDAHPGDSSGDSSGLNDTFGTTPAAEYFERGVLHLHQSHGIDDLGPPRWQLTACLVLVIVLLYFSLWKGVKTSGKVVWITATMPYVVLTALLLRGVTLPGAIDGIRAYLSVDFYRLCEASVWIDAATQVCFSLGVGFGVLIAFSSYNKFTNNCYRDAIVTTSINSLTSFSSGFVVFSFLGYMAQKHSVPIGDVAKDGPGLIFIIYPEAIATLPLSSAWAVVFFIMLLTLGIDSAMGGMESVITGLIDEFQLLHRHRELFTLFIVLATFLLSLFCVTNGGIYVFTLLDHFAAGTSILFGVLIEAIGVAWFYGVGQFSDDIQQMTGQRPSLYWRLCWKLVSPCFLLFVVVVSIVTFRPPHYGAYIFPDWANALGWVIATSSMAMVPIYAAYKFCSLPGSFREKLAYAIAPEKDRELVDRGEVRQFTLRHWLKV
Histamine H1 receptor (Homo sapiens), sequence (P35367 whole entry): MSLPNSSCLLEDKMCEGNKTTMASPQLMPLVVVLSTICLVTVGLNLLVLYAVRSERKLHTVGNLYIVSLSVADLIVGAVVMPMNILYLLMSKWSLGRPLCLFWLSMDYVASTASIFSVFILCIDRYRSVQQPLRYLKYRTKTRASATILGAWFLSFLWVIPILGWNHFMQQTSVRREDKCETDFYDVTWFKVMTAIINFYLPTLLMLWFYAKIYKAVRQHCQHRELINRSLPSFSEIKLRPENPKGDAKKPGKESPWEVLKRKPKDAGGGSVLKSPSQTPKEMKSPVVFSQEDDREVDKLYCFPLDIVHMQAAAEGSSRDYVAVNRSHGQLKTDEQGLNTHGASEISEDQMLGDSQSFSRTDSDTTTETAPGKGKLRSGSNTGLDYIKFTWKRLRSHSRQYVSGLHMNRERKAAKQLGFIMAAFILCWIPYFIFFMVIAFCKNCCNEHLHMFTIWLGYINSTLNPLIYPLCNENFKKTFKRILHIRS
Translocator protein (Homo sapiens), sequence (P30536 whole entry): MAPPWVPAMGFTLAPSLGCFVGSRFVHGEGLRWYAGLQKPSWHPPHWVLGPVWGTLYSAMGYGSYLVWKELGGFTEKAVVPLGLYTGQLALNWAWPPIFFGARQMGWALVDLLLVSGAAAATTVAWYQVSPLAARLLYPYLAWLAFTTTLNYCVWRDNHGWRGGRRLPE
Muscarinic acetylcholine receptor M3 (Homo sapiens), sequence (P20309 whole entry, looked up): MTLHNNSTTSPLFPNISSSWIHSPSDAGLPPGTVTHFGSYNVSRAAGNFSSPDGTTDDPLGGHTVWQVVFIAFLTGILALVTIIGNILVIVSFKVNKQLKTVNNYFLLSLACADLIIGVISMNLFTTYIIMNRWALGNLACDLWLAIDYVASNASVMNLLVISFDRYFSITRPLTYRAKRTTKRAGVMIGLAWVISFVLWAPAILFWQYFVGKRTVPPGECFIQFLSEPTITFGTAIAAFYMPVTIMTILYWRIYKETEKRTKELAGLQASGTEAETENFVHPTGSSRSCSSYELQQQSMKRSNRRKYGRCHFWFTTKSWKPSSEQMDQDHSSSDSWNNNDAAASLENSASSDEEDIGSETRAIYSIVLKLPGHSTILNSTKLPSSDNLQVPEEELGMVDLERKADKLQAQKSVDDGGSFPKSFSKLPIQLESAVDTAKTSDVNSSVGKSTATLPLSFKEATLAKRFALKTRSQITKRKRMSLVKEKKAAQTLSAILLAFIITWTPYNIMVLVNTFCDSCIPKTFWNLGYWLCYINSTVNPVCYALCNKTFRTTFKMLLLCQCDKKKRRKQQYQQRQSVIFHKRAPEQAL
Sigma non-opioid intracellular receptor 1 (Homo sapiens), sequence (Q99720 whole entry): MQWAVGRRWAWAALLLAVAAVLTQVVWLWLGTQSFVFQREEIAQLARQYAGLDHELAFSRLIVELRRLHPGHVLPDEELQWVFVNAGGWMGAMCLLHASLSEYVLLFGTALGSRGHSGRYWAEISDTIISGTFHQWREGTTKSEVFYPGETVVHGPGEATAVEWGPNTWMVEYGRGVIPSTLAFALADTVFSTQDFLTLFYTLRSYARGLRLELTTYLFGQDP
5-hydroxytryptamine receptor 2C (Homo sapiens), sequence (P28335 whole entry): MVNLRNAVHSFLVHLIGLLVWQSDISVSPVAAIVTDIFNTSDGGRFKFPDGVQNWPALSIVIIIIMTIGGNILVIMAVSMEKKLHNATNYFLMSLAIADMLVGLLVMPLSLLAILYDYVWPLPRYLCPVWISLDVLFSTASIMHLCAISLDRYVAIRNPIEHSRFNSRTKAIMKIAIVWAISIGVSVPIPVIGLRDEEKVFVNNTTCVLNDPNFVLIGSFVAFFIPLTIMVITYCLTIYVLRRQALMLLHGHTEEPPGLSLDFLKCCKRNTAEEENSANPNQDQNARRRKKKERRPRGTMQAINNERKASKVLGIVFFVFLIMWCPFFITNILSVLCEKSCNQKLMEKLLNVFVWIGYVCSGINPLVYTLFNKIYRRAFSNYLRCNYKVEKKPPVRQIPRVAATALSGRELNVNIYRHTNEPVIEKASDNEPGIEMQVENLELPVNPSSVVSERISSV
Cannabinoid receptor 1 (Homo sapiens), sequence (P21554 whole entry): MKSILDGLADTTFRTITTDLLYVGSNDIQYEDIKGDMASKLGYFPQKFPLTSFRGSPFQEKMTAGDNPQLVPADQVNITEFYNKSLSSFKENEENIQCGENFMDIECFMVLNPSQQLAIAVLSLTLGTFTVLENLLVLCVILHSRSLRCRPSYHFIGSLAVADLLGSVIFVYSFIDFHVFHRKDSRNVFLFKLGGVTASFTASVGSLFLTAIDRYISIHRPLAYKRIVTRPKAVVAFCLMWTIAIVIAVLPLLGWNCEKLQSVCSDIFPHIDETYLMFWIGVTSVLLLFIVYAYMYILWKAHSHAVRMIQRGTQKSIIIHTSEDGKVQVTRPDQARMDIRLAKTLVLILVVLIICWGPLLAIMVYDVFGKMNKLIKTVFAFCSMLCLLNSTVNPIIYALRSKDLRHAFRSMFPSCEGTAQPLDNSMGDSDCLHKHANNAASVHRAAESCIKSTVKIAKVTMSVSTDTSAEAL

Compound `O=C(N[C@H]1CN2CCC1CC2)c1cc2ccoc2cn1` [PHA-543613] has a pIC50 [1] of less than 4.00, an inhibition [2] of less than 10% and an inhibition [3] of less than 10%. For the same compound, the inhibition [4] was 33%, the inhibition [5] was 25% and the inhibition at 1 µM [6] was less than 10%. The inhibition [7] was less than 10%, the inhibition [8] was less than 10% and the inhibition [9] was 10%. The Activity (Rattus norvegicus [10]) was “Active”, the inhibition [11] was less than 10% and the inhibition [12] was less than 10%. The inhibition [13] was 14%, the inhibition [14] was less than 10% and the inhibition [15] was 11%. For the same compound, the inhibition [16] was less than 10%, the pKi [17] was 6.29 and the Activity [18] was 220%. The inhibition [19] was 23%, the inhibition [20] was 26% and the inhibition [21] was less than 10%. It also gave an inhibition [22] of less than 10%, an inhibition [23] of less than 10% and an inhibition [24] of less than 10%. For the same compound, the inhibition [25] was less than 10%, the inhibition [26] was 18% and the bioavailability [27] was 63%. It also gave an inhibition [28] of less than 10%, an inhibition [29] of 20% and an inhibition (Homo sapiens [30]) of less than 10%. For the same compound, the Activity (Rattus norvegicus [31]) was “Active”, the inhibition [32] was less than 10% and the remaining at 1 h [33] was 55%. For the same compound, the inhibition [34] was less than 10%, the inhibition (Homo sapiens [35]) was less than 10% and the inhibition [36] was less than 10%. It also gave an Activity [37] of 34%, an inhibition (Homo sapiens [38]) of 13% and an Activity (Rattus norvegicus [39]) of 51%. It also gave an inhibition [40] of less than 10% and an inhibition [41] of 14%.
